Data on two compounds can be found in ChEMBL document CHEMBL3758120, “Synthesis and Mechanism Studies of 1,3-Benzoazolyl Substituted Pyrrolo[2,3-b]pyrazine Derivatives as Nonintercalative Topoisomerase II Catalytic Inhibitors” (J Med Chem, 2016).

pIC50: −log10 of the molar value. Activity calls are given as the source filed them. The rule behind the calls is not given here.

Test [1] concerns the target T1, DNA topoisomerase 2-alpha (Homo sapiens, UniProt P11388). In words: Inhibition of purified human topoisomerase 2-mediated relaxation of supercoiled pBR322 DNA at 20 uM incubated for 30 mins by agarose gel electrophoresis. The method in brief:
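Reactions contained 0.2 μg supercoiled pBR322 in 50 mM Tris-HCl pH 8.0, 150 mM NaCl, 10 mM MgCl2, 0.5 mM DTT, 30 μg/ml BSA, normally 2 mM ATP (1, 2 or 4 mM in ATP-competition runs). Started with 1 U human Topo II, 30 min at 37 °C, stopped with sarcosyl buffer, run on 1% agarose 1.5 h at 75 V, gel-stained and imaged under UV.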

The target of test [2] is T2, DNA topoisomerase 1 (Homo sapiens) (UniProt P11387).
T2 sequence (whole entry): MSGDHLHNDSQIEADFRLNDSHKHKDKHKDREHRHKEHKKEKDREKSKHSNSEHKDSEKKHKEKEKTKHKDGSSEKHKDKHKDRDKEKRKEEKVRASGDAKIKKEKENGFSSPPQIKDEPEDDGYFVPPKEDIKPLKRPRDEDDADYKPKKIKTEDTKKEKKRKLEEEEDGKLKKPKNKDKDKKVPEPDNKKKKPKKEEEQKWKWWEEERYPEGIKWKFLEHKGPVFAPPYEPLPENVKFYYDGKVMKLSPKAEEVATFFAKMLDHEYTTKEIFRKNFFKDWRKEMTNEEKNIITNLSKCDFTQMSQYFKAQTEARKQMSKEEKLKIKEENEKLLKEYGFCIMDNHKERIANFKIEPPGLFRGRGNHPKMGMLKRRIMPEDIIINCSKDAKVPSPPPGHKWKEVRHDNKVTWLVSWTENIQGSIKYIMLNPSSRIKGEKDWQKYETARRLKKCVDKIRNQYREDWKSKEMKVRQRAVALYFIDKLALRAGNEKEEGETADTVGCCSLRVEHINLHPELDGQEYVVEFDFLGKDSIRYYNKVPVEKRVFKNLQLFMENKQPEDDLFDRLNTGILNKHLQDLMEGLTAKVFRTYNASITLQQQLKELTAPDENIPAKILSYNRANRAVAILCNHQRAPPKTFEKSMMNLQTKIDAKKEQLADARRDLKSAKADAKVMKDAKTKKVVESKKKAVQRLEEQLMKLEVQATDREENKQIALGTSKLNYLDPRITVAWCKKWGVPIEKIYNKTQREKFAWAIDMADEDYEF
In words: Inhibition of recombinant human topoisomerase 1-mediated relaxation of supercoiled pBR322 DNA at 50 uM incubated for 30 mins by agarose gel electrophoresis. The method in brief: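 Supercoiled pBR322 relaxed by Topo I with compound, incubated 30 min at 37 °C, stopped with 1% SDS dye, run on 1% agarose 1 h at 90 V in TAE, stained and imaged under UV; camptothecin as reference.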

The subject of another test is HeLa. In words: Antiproliferative activity against human HeLa cells after 48 hrs by MTT assay. It counts as functional, cell-based. The method, boiled down:
(§1)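 Cells seeded at 5000 per well and left overnight, then exposed to increasing concentrations (0-50 μM) for 48 h. […] HL-60/MX2 is a mitoxantrone-selected HL-60 derivative with reduced Topo IIα/β.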

Test [3] in a line: Antiproliferative activity against human MDA-MB-201 cells after 48 hrs by MTT assay. It counts as functional, cell-based. The method, boiled down: as §1
A further test concerns Raji. In words: Antiproliferative activity against human Raji cells after 48 hrs by MTT assay. The format is functional, cell-based. The method, boiled down: as §1
The nature of test [4]: Antiproliferative activity against human HL60/MX2 cells after 48 hrs by MTT assay. The format is functional, cell-based. As to conditions: HL60/MX2, 48 h. The method, boiled down: as §1
The next test relates to HEK293. Description: Cytotoxicity against HEK293 cells after 48 hrs by MTT assay. It counts as cell-based. The settings on record: Homo sapiens, HEK293, 48 h.
Test [5] has as its system HL-60. Description: Induction of apoptosis in human HL60 cells assessed as late apoptotic cells at 0.5 uM after 12 hrs by annexin V-FITC/propidium iodide staining-based flow cytometric analysis (reference value: 0.17 to 0.18%). It counts as functional. The method, boiled down: (§2)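 HL-60 cells at 5.0 × 10^5 cells/ml treated for 12 h (0.5–2 μM) or 24 h (0.25–1 μM), washed twice in cold PBS, resuspended in binding buffer, stained with annexin V-FITC and propidium iodide for 15 min in the dark, analysed by flow cytometry within 1 h; quadrants define live, early and late apoptotic cells. Three repeats.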

In test [6] the test system is HL-60. In words: Induction of apoptosis in human HL60 cells assessed as dead cells at 1 uM after 12 hrs by annexin V-FITC/propidium iodide staining-based flow cytometric analysis (reference value: 0.12 to 0.15%). It counts as functional.
Test [7] relates to HL-60. In words: Induction of apoptosis in human HL60 cells assessed as viable cells at 2 uM after 12 hrs by annexin V-FITC/propidium iodide staining-based flow cytometric analysis (reference value: 99.12 to 99.33%). The format is functional. The settings on record: HL-60, 12 h, read-out: Activity. The method, boiled down: as §2
Test [8] deals with HL-60. Description: Induction of apoptosis in human HL60 cells assessed as early apoptotic cells at 2 uM after 12 hrs by annexin V-FITC/propidium iodide staining-based flow cytometric analysis (reference value: 0.38 to 0.55%). It counts as functional. The method in brief:
as §2

Test [9] deals with HL-60. Description: Induction of apoptosis in human HL60 cells assessed as dead cells at 0.25 uM after 24 hrs by annexin V-FITC/propidium iodide staining-based flow cytometric analysis (reference value: 0.12%). It counts as functional.
The subject of test [10] is HL-60. Description: Induction of apoptosis in human HL60 cells assessed as viable cells at 0.25 uM after 24 hrs by annexin V-FITC/propidium iodide staining-based flow cytometric analysis (reference value: 97.75%). The format is functional. As to conditions: HL-60, 24 h, read-out: Activity. The method in brief:
as §2

Test [11] concerns HL-60. In words: Induction of apoptosis in human HL60 cells assessed as early apoptotic cells at 0.25 uM after 24 hrs by annexin V-FITC/propidium iodide staining-based flow cytometric analysis (reference value: 0.5%). The format is functional. The method in brief: as §2
The test system of test [12] is HL-60. Description: Induction of apoptosis in human HL60 cells assessed as dead cells at 0.5 uM after 24 hrs by annexin V-FITC/propidium iodide staining-based flow cytometric analysis (reference value: 0.12%). It counts as functional.
Test [13] has as its system HL-60. Description: Induction of apoptosis in human HL60 cells assessed as late apoptotic cells at 0.5 uM after 24 hrs by annexin V-FITC/propidium iodide staining-based flow cytometric analysis (reference value: 1.64%). It counts as functional. The method, boiled down:
as §2

Test [14] has as its system HL-60. In words: Induction of apoptosis in human HL60 cells assessed as early apoptotic cells at 0.5 uM after 24 hrs by annexin V-FITC/propidium iodide staining-based flow cytometric analysis (reference value: 0.5%). It counts as functional. The method in brief:
as §2

The subject of test [15] is HL-60. In words: Induction of apoptosis in human HL60 cells assessed as early apoptotic cells at 1 uM after 24 hrs by annexin V-FITC/propidium iodide staining-based flow cytometric analysis (reference value: 0.5%). The format is functional. The method, boiled down: as §2
Test [16] has as its target T1, DNA topoisomerase 2-alpha. In words: Inhibition of purified human topoisomerase 2 catalytic activity using supercoiled pBR322 DNA as substrate assessed as inhibition of etoposide-induced linear DNA formation at 20 uM pre-incubated before etoposide addition by agarose gel electrophoresis. The method in brief: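 Human Topo II (6 units) with 0.1 μg supercoiled pBR322 in 50 mM Tris-HCl pH 8.0, 150 mM NaCl, 10 mM MgCl2, 2 mM ATP, 0.5 mM DTT, 30 μg/ml BSA; compounds at 20 μM, etoposide 100 μM. After 6 min at 37 °C, complexes trapped with SDS then EDTA, proteinase K 30 min at 45 °C, heated 72 °C 2 min, run on 1% agarose; linear DNA scored. Antagonism tested by compound pretreatment before etoposide.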

T1 sequence (P11388 whole entry): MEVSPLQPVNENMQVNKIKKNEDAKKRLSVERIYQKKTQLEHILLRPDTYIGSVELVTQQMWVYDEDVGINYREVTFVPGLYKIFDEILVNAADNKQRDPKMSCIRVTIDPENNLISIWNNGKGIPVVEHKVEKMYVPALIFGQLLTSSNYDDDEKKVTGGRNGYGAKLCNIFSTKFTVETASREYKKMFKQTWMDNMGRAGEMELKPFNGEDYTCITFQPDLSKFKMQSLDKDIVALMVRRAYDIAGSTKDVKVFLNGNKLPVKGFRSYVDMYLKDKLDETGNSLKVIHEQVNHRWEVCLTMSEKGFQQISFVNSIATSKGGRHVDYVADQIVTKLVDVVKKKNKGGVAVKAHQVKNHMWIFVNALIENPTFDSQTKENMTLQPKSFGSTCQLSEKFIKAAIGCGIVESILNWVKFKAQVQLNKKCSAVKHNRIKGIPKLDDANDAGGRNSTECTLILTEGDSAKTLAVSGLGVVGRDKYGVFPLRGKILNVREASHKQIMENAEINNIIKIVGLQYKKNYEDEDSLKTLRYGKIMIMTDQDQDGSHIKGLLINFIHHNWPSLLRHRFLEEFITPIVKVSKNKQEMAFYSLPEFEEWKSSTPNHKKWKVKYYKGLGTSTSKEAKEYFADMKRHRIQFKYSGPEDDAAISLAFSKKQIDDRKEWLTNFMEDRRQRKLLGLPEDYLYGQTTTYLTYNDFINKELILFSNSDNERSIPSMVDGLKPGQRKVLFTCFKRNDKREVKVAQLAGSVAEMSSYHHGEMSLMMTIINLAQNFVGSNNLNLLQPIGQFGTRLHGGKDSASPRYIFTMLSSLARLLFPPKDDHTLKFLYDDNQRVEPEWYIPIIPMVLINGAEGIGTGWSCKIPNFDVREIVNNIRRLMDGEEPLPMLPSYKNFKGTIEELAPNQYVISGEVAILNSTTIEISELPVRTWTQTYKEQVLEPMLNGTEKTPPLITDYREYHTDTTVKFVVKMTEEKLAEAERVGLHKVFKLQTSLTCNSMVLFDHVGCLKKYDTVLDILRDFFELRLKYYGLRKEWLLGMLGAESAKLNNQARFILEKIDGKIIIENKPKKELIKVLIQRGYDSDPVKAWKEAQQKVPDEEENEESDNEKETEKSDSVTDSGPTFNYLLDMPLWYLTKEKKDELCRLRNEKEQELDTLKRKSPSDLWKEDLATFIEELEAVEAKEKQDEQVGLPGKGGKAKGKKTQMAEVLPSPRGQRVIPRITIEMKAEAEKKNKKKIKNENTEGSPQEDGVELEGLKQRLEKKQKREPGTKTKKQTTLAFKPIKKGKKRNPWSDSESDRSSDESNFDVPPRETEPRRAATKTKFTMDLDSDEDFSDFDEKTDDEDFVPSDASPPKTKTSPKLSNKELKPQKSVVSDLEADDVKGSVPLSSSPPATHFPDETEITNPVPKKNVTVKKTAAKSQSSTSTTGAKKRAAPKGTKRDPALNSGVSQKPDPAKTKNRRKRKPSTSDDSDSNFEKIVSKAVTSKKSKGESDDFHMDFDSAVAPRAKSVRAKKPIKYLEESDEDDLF

Regarding `CN(C)CCCCn1c(N)c(-c2nc3ccccc3[nH]2)c2nc(C#N)c(C#N)nc21`, the inhibition result in test [1] and in test [16] was “Active” in each case. Besides, the inhibition entry in [2] is “inactive”. Moreover, the pIC50 was 4.95 in the test with HeLa; 6.28 in [3]; 5.59 in the test on Raji; 5.75 in test [4]; 5.38 in the test on HEK293. For the same compound, the Activity came out at 0.21% in the test with HL-60 [5]; 0.11% in the test with HL-60 [6]; 5.8% in the test with HL-60 [8]; 0.03% in the test on HL-60 [9]; 0.54% in the test on HL-60 [11]; 2.28% in the test on HL-60 [12]. Moreover, the figures for the Activity with HL-60 [13], with HL-60 [14] and with HL-60 [15] were 79.38%, 4.45% and 0.53%, respectively. The viability at 2 µM in the test on HL-60 [7] amounted to 28.1%. In addition, the viability at 0.25 µM with HL-60 [10] worked out at 99%.

For the compound `CCN(CC)CCCCn1c(N)c(-c2nc3ccccc3[nH]2)c2nc(C#N)c(C#N)nc21`, the inhibition entry in [1] and in [16] was “Active” throughout. Besides, the inhibition result in test [2] was “inactive”. Moreover, the pIC50 in the test with HeLa was 5.00; in [3], 6.19; in the test on Raji, 5.58; in [4], 5.81; with HEK293 it was 5.27. The Activity in the test on HL-60 [5] worked out at 0.21%; in the test with HL-60 [6], 0.25%; in the test on HL-60 [8], 6.62%; with HL-60 [9], 0.07%; in the test on HL-60 [11] it was 0.35%; with HL-60 [12], 0.43%. For the same compound, the Activity in the test on HL-60 [13] came out at 17.65%; with HL-60 [14], 3.24%; with HL-60 [15] it was 9.38%. In addition, the viability at 2 µM with HL-60 [7] was found to be 45.3%. In the test on HL-60 [10], the viability at 0.25 µM was 99.2%.
